Measured values published in ChEMBL document CHEMBL3808376, “Iminolactones as tools for inversion of the absolute configuration of α-amino acids and as inhibitors of cancer cell proliferation” (Eur J Med Chem, 2016).

Experiments:
MCF7 = assay: Antiproliferative activity against human MCF7 cells after 48 hrs by Sulforhodamine B assay; format: functional, cell-based; conditions: MCF7, 48 h
Method in brief: (§1)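 Cancer lines from the National Cancer Institute (murine leukemic EL4, human breast MCF7, human prostate PC3), in a standard high-flux screening format. Cells incubated with compound at several concentrations, 37 °C for 48 h. Trichloroacetic acid fixation, sulforhodamine B staining, absorbance read at 490 nm. IC50 reported as mean SD of three experiments.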

[1] = Antiproliferative activity against human MCF10A cells after 48 hrs by Sulforhodamine B assay; format: cell-based; conditions: MCF-10A
[2] = Antiproliferative activity against mouse McCoy cells after 48 hrs by Sulforhodamine B assay; format: cell-based
[3] = Antiproliferative activity against mouse NIH/3T3 cells after 48 hrs by Sulforhodamine B assay; format: cell-based; conditions: NIH3T3, 48 h
[4] = Antiproliferative activity against human PC3 cells after 48 hrs by Sulforhodamine B assay; format: functional, cell-based; conditions: PC-3, 48 h; method in brief: as §1
EL4 = assay: Antiproliferative activity against mouse EL4 cells after 48 hrs by Sulforhodamine B assay; format: functional, cell-based; conditions: EL4, 48 h; method in brief: as §1

SMILES | IC50 (MCF7) | IC50 [1] | IC50 [2] | IC50 [3] | IC50 [4] | IC50 (EL4)
CC(C)(C)OC(=O)NCCCC[C@H]1N=C2C[C@H]3C[C@H](C3(C)C)[C@@]2(C)OC1=O | 15.3 µM | > 1300 µM | > 1300 µM | > 1300 µM | 15.9 µM | 14.5 µM
CC(C)(C)OC(=O)CC[C@@H]1N=C2C[C@@H]3C[C@@H](C3(C)C)[C@]2(C)OC1=O | 40 µM | > 1000 µM | > 1000 µM | > 1000 µM | 42 µM | 36 µM
CC1(C)[C@H]2CC3=NCC(=O)O[C@]3(C)[C@@H]1C2 | > 300 µM | > 2000 µM | > 2000 µM | > 2000 µM | > 300 µM | > 300 µM
CC(C)(C)OC(=O)n1cnc(C[C@H]2N=C3C[C@H]4C[C@H](C4(C)C)[C@@]3(C)OC2=O)c1 | 142 µM | > 1300 µM | > 1300 µM | > 1300 µM | 147 µM | 139 µM
C[C@@H]1N=C2C[C@@H]3C[C@@H](C3(C)C)[C@]2(C)OC1=O | 154 µM | > 2000 µM | > 2000 µM | > 2000 µM | 149 µM | 145 µM
C[C@@]12CCCC[C@H]1CC[C@@H]1OC(=O)[C@H](Cc3ccccc3)N=C12 | 53 µM | > 1700 µM | > 1700 µM | > 1700 µM | 51 µM | 50 µM
O=C1O[C@@H]2CCc3ccccc3C2=N[C@H]1Cc1ccccc1 | 27 µM | > 1000 µM | > 1000 µM | > 1000 µM | 30 µM | 24 µM
O=C1O[C@@H]2CCc3ccccc3C2=N[C@H]1Cc1c[nH]c2ccccc12 | 25 µM | > 1000 µM | > 1000 µM | > 1000 µM | 26 µM | 22 µM
CC(C)(C)OC(=O)CC[C@H]1N=C2C[C@H]3C[C@H](C3(C)C)[C@@]2(C)OC1=O | 54 µM | > 1200 µM | > 1200 µM | > 1200 µM | 55 µM | 51 µM
CC1(C)[C@H]2CC[C@]1(C)[C@H]1OC(=O)CN=C21 | 135 µM | > 900 µM | > 900 µM | > 900 µM | 145 µM | 82 µM
C[C@@]12CCCC[C@H]1CC=C(O)C2=O | 119 µM | > 2000 µM | > 2000 µM | > 2000 µM | 119 µM | 114 µM
CC(C)(C)OC(=O)NCCC[C@H]1N=C2C[C@H]3C[C@H](C3(C)C)[C@@]2(C)OC1=O | 56 µM | > 1500 µM | > 1500 µM | > 1500 µM | 60 µM | 48 µM
O=C1O[C@H]2CCc3ccccc3C2=N[C@H]1Cc1ccccc1 | 41 µM | > 1000 µM | > 1000 µM | > 1000 µM | 45 µM | 39 µM
CC1(C)[C@@H]2CC3=N[C@@H](CCC(=O)O)C(=O)O[C@@]3(C)[C@H]1C2 | 38 µM | > 1200 µM | > 1200 µM | > 1200 µM | 42 µM | 36 µM
CC1(C)N=C2C[C@H]3C[C@H](C3(C)C)[C@@]2(C)OC1=O | 162 µM | > 2000 µM | > 2000 µM | > 2000 µM | 166 µM | 149 µM
O=C1O[C@H]2CCc3ccccc3C2=N[C@H]1Cc1c[nH]c2ccccc12 | 39 µM | > 1000 µM | > 1000 µM | > 1000 µM | 39 µM | 36 µM
CC(C)(C)OC(=O)NCCCC[C@@H]1N=C2C[C@@H]3C[C@@H](C3(C)C)[C@]2(C)OC1=O | 17 µM | > 800 µM | > 800 µM | > 800 µM | 18 µM | 15 µM
C[C@@]12CCCC[C@H]1CC[C@@H]1OC(=O)CN=C12 | 11 µM | > 2000 µM | > 2000 µM | > 2000 µM | 13 µM | 7.7 µM
C[C@H]1N=C2[C@H](CC[C@@H]3CCCC[C@@]23C)OC1=O | 57 µM | > 2000 µM | > 2000 µM | > 2000 µM | 57 µM | 53 µM
C[C@@]12CCCC[C@H]1CC[C@@H]1OC(=O)[C@H](Cc3c[nH]c4ccccc34)N=C12 | 77 µM | > 1500 µM | > 1500 µM | > 1500 µM | 83 µM | 71 µM
CC(C)(C)OC(=O)NCCC[C@@H]1N=C2C[C@@H]3C[C@@H](C3(C)C)[C@]2(C)OC1=O | 6.3 µM | > 1200 µM | > 1200 µM | > 1200 µM | 6.6 µM | 4.1 µM
CC1(C)[C@H]2CC3=N[C@H](Cc4ccccc4)C(=O)O[C@]3(C)[C@@H]1C2 | 8.4 µM | > 1500 µM | > 1500 µM | > 1500 µM | 9.4 µM | 7.7 µM
CC1(C)[C@H]2CC3=N[C@H](CCC(=O)O)C(=O)O[C@]3(C)[C@@H]1C2 | 34 µM | > 1200 µM | > 1200 µM | > 1200 µM | 38 µM | 30 µM
C[C@@]12CCCC[C@H]1CC[C@@H]1OC(=O)[C@@H](Cc3ccccc3)N=C12 | 12 µM | > 1200 µM | > 1200 µM | > 1200 µM | 12 µM | 12 µM
CC1(C)[C@H]2CC[C@]1(C)[C@H]1OC(=O)[C@H](Cc3ccccc3)N=C21 |  |  |  |  | 160 µM | 
C[C@H]1N=C2C[C@H]3C[C@H](C3(C)C)[C@@]2(C)OC1=O | 38 µM | > 1800 µM | > 1800 µM | > 1800 µM | 42 µM | 27 µM
CC1(C)[C@@H]2CC3=N[C@@H](Cc4ccccc4)C(=O)O[C@@]3(C)[C@H]1C2 | > 300 µM | > 1000 µM | > 1000 µM | > 1000 µM | > 300 µM | > 300 µM
CC1(C)[C@@H]2CC3=NCC(=O)O[C@@]3(C)[C@H]1C2 | 22 µM | > 900 µM | > 900 µM | > 900 µM | 43 µM | 19 µM
